Source: ChEMBL document CHEMBL1944513, “Synthesis of novel 2-mercapto benzothiazole and 1,2,3-triazole based bis-heterocycles: their anti-inflammatory and anti-nociceptive activities” (Eur J Med Chem, 2012)
Calls of active or inactive are those of the source. No cut-off for these calls is given here.

Experiments:
[1] = test system: Rattus norvegicus; assay: Antiinflammatory activity in Albino Wistar rat assessed as inhibition of carrageenan-induced paw edema at 10 mg/kg, po administered 1 hr before carrageenan challenge measured after 3 hrs by plethysmometer; type: functional
Procedure, shortened: (§1)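 Rats fasted 14 h with water only. Compounds given orally at dose equimolar to ibuprofen (10 mg/kg p.o.) 1 h before subplantar injection of 0.1 ml freshly prepared 1% carrageenan in saline into right hind paw. Control received 0.1 ml 0.9% saline orally. Change in paw volume (ml) at 3 and 5 h; % inhibition; one-way ANOVA with Dunnett's test.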

[2] = test system: Rattus norvegicus; assay: Ulcerogenicity in Albino Wistar rat assessed as gastric ulceration at 30 mg/kg, po relative to untreated control; type: toxicity, organism-based, Stomach; design: dose 30 mg/kg, route oral; settings: in vivo
Procedure, shortened: (§2)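 Oral dosing at three times the anti-inflammatory dose: ibuprofen 30 mg/kg or equimolar test compound. Three animals per group, sacrificed afterwards. Stomach wall sections stained with haematoxylin-eosin and examined at 10x and 40x for mucosal, submucosal and epithelial damage.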

[3] = test system: Mus musculus; assay: Analgesic activity in mouse assessed as inhibition of acetic acid-induced writhing at 10 mg/kg, po administered 30 mins before to acetic acid challenge measured for 20 mins relative to control; type: functional, organism-based; design: dose 10 mg/kg
Procedure, shortened: (§3)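 Writhing induced in mice by intraperitoneal 0.6% (v/v) acetic acid (80 mg/kg). Compounds given orally at dose equimolar to ibuprofen 10 mg/kg, 30 min before stimulus; ibuprofen 10 mg/kg orally as reference. Six animals per group.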

[4] = test system: Rattus norvegicus; assay: Antiinflammatory activity in Albino Wistar rat assessed as inhibition of carrageenan-induced paw edema at 10 mg/kg, po administered 1 hr before carrageenan challenge measured after 5 hrs by plethysmometer; type: functional; procedure, shortened: as §1
[5] = test system: Mus musculus; assay: Ulcerogenicity in mouse assessed as gastric ulceration at 30 mg/kg, po relative to untreated control; type: toxicity, organism-based, Stomach; design: dose 30 mg/kg, route oral; settings: in vivo
[6] = Selectivity ratio of IC50 for human recombinant COX2 to IC50 for ram seminal vesicle COX1; type: tissue-based
Procedure, shortened: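 COX-1 and COX-2 purified chromatographically. Peroxidase read-out from TMPD oxidation during PGG2 to PGH2 reduction. Mix: 100 mM Tris-HCl pH 8.0, hematin, 3 mM EDTA, […], test compound; 1 min preincubation at 25 °C; started with arachidonic acid plus TMPD. Rate from absorbance rise at 603 nm over first 25 s. Ratio is IC50 COX-2/IC50 COX-1.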

[7] = test system: Rattus norvegicus; assay: Antiinflammatory activity in Albino Wistar rat assessed as inhibition of carrageenan-induced paw edema at equimolar dosage of Ibuprofen 10 mg/kg, po administered 1 hr before carrageenan challenge measured after 3 hrs by plethysmometer; type: functional; procedure, shortened: as §1
[8] = test system: Rattus norvegicus; assay: Antiinflammatory activity in Albino Wistar rat assessed as inhibition of carrageenan-induced paw edema at equimolar dosage of Ibuprofen 10 mg/kg, po administered 1 hr before carrageenan challenge measured after 5 hrs by plethysmometer; type: functional; procedure, shortened: as §1
[9] = test system: Rattus norvegicus; assay: Ulcerogenicity in Albino Wistar rat assessed as gastric ulceration at equimolar dosage of Ibuprofen 30 mg/kg, po relative to control; type: toxicity, organism-based, Stomach; design: dose 30 mg/kg, route oral; settings: in vivo; procedure, shortened: as §2
[10] = test system: Rattus norvegicus; assay: Antiinflammatory activity in Albino Wistar rat assessed as inhibition of carrageenan-induced paw edema at equimolar dosage of Ibuprofen 10 mg/kg, po administered 1 hr before carrageenan challenge by plethysmometer; type: functional, organism-based; design: dose 10 mg/kg; settings: TDE = time-dependent effect, at 10 mg/kg; procedure, shortened: as §1
[11] = test system: Mus musculus; assay: Ulcerogenicity in mouse assessed as gastric ulceration at equimolar dosage of Ibuprofen 30 mg/kg, po relative to control; type: toxicity, organism-based, Stomach; design: dose 30 mg/kg, route oral; settings: in vivo
[12] = test system: Mus musculus; assay: Analgesic activity in mouse assessed as inhibition of acetic acid-induced writhing at equimolar dosage of Ibuprofen 10 mg/kg, po administered 30 mins before to acetic acid challenge measured for 20 mins relative to control; type: functional, organism-based; design: dose 10 mg/kg; settings: at 10 mg/kg; procedure, shortened: as §3

Row | SMILES | inhibition in vivo [7] | inhibition in vivo [8] | other results
1 | CC(C)Cc1ccc(C(C)C(=O)O)cc1 (stereo unspecified) [IBUPROFEN] |  |  | inhibition in vivo at 10 mg/kg [1]: 69.5%; Activity [2]: Toxic; inhibition [3]: Active; inhibition in vivo at 10 mg/kg [4]: 71.7%; Activity [5]: Toxic
2 | O=[N+]([O-])c1cccc(-n2cc(CSc3nc4ccccc4s3)nn2)c1 | 11.7% | 21.5% | Ratio IC50 [6]: 5.21
3 | Brc1ccc(-n2cc(CSc3nc4ccccc4s3)nn2)cc1 | 75% | 59.2% | Activity [9]: Non-toxic; inhibition [10]: tde; Activity [11]: Non-toxic; inhibition [12]: Active
4 | Clc1ccc(-n2cc(CSc3nc4ccccc4s3)nn2)cc1 | 50% | 43.4% | Ratio IC50 [6]: 14.9
5 | c1ccc(-n2cc(CSc3nc4ccccc4s3)nn2)cc1 | 46.7% | 32.1% | 
6 | CCOc1ccc(-n2cc(CSc3nc4ccccc4s3)nn2)cc1 | 38.3% | 34% | 
7 | Cc1ccc(-c2cc(C(F)(F)F)nn2-c2ccc(S(N)(=O)=O)cc2)cc1 |  |  | Ratio IC50 [6]: 0.0028
8 | O[C@@H]1[C@H](O)[C@@H](O)OC(Cn2cc(CSc3nc4ccccc4s3)nn2)[C@@H]1O (stereo partly specified) | 63.3% | 60.4% | 
9 | Fc1ccc(-n2cc(CSc3nc4ccccc4s3)nn2)cc1 | 77.8% | 81.1% | Activity [9]: Non-toxic; inhibition [10]: tde; Ratio IC50 [6]: 0.441; Activity [11]: Non-toxic; inhibition [12]: Active
10 | O=[N+]([O-])c1ccc(-n2cc(CSc3nc4ccccc4s3)nn2)cc1 | 75% | 65.5% | Activity [9]: Non-toxic; inhibition [10]: tde; Activity [11]: Non-toxic; inhibition [12]: Active
11 | CC1(C)OCC(Cn2cc(CSc3nc4ccccc4s3)nn2)O1 (stereo unspecified) | 53.3% | 49% | 
12 | Clc1ccccc1-n1cc(CSc2nc3ccccc3s2)nn1 | 83.3% | 78.1% | Activity [9]: Non-toxic; inhibition [10]: tde; Activity [11]: Non-toxic; inhibition [12]: Active
13 | CC1(C)O[C@H]2OC(Cn3cc(CSc4nc5ccccc5s4)nn3)[C@@H]3OC(C)(C)O[C@@H]3[C@@H]2O1 (stereo partly specified) | 59.7% | 56.6% | Ratio IC50 [6]: 1.53
14 | OCC(O)Cn1cc(CSc2nc3ccccc3s2)nn1 (stereo unspecified) | 56.7% | 52.8% | 
15 | Cc1ccccc1-n1cc(CSc2nc3ccccc3s2)nn1 | 47.3% | 43.4% | 
16 | c1cncc(-n2cc(CSc3nc4ccccc4s3)nn2)c1 | 64% | 56% | 
17 | Clc1cccc(-n2cc(CSc3nc4ccccc4s3)nn2)c1 | 35% | 39.6% | 
